Consider 21 compounds from ChEMBL document CHEMBL1122958, “Angiotensin converting enzyme inhibitors. (Mercaptoaroyl)amino acids” (J Med Chem, 1985).

Experiment [1] has as its target T1, Angiotensin-converting enzyme (Oryctolagus cuniculus, UniProt P12822).
T1 sequence (P12822 whole entry): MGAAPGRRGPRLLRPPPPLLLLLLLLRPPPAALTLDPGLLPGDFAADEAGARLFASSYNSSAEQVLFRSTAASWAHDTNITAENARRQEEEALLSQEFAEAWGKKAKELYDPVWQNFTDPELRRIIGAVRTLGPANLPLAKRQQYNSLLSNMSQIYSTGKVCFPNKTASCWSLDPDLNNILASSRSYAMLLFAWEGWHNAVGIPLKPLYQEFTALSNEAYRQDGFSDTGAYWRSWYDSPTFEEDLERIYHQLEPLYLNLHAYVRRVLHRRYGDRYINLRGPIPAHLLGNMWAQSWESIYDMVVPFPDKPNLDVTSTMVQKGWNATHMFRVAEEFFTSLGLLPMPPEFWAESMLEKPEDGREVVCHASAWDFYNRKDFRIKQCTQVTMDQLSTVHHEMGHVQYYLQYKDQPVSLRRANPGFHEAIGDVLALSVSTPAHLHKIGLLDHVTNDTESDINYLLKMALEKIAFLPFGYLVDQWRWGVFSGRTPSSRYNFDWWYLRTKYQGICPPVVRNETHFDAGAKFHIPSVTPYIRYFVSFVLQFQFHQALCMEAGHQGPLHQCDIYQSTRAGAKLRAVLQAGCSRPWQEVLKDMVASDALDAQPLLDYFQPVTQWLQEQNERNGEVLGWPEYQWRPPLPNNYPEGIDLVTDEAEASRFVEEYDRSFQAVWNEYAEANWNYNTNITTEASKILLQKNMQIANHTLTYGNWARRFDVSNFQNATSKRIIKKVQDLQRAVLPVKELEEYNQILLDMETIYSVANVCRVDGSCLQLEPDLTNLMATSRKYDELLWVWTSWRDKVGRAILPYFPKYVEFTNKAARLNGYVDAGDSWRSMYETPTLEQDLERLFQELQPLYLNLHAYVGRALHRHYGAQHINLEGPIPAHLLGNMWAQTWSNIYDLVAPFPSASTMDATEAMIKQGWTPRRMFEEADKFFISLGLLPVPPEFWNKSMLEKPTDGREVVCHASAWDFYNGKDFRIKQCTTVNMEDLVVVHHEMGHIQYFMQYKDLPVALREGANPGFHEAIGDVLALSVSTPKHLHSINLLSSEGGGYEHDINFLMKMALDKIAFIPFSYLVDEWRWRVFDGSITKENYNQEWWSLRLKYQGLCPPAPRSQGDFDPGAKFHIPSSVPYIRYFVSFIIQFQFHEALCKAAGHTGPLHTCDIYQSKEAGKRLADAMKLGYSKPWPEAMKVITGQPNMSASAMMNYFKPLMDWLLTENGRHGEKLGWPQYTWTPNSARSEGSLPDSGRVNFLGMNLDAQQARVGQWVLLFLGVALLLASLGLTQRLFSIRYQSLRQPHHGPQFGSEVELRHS
As to the kind of experiment: In vitro inhibitory activity against Angiotensin I converting enzyme. The procedure, abridged:
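Crude ACE from rabbit lung acetone powder, extracted in cold 0.05 M KH2PO4–0.03 M n-octyl-β-D-glucopyranoside pH 8.3, centrifuged 30000g, supernatant dialysed. Assay in 0.1 M KH2PO4–0.3 M NaCl–2% Me2SO, pH 8.3, 37 °C, substrate hippuryl-L-histidyl-L-leucine 2 mM; started by enzyme addition. Activity compared with and without inhibitor (in Me2SO). IC50 from one concentration–response curve per compound.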

Experiment [2] concerns the target T2, Angiotensin-converting enzyme (Rattus norvegicus) (UniProt P47820).
T2 sequence (whole entry): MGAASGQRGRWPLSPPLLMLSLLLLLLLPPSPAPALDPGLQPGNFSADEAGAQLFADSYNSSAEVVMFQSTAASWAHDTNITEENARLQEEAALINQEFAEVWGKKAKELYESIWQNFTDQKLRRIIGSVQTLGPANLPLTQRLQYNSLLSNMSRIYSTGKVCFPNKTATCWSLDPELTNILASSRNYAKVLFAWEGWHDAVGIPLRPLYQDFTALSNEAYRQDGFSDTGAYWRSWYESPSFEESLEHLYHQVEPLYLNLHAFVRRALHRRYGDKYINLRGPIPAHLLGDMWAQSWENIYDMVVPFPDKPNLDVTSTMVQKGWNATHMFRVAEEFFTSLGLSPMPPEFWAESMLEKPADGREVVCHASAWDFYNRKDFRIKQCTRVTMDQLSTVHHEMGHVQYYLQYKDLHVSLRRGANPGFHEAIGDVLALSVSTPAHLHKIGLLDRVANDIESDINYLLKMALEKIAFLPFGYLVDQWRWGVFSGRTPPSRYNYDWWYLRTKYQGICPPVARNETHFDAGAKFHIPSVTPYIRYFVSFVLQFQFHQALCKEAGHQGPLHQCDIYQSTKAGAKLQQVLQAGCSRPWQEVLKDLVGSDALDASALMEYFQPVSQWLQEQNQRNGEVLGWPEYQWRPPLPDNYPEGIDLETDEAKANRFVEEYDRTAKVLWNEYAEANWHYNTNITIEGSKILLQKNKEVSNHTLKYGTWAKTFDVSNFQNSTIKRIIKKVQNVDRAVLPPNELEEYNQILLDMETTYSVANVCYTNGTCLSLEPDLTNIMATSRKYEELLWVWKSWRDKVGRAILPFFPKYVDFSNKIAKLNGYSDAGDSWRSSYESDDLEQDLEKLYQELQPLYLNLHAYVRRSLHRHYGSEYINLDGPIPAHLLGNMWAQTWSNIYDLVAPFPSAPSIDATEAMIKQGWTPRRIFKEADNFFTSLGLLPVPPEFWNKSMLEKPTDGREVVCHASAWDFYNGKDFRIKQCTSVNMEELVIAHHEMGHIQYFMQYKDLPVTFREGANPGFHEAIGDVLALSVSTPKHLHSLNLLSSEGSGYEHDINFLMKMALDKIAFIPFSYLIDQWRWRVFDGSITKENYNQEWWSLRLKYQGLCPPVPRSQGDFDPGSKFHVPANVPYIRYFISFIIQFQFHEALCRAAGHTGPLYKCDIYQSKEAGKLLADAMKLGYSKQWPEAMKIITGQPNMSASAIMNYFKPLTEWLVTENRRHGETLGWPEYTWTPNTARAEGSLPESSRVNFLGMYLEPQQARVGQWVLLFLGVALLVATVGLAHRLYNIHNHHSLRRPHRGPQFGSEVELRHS
Briefly: In vivo percent mean decrease in Angiotensin I converting enzyme inhibitory activity in 2 rats administered perorally at a dose of 10 mg/kg. The class given is functional, organism-based. Details: dose 10 mg/kg. Put shortly:
(§1)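 Conscious normotensive male rats with aortic and vena caval catheters (implanted ≥6 days before), restrained. Angiotensin I and II, 0.25 μg/kg iv, given at 10-min intervals as pressor challenges. Compound given once, generally orally, suspended in 0.5% gum tragacanth. AI repeated every 10 min for ≥2 h. Max inhibition is % of mean of two predose AI responses. Duration runs from dosing until inhibition falls below 30%. ED50 taken from dose–response plot as dose giving 50% inhibition.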

In experiment [3] the target is T2, Angiotensin-converting enzyme (Rattus norvegicus). Briefly: In vivo mean duration for Angiotensin I converting enzyme inhibitory activity in 2 rats administered perorally at a dose of 10 mg/kg. The experiment is classed as functional, organism-based. On the set-up: dose 10 mg/kg. Put shortly:
as §1

Experiment [4] shares this target. As to the kind of experiment: In vivo mean duration for Angiotensin I converting enzyme inhibitory activity in 2 rats administered perorally at a dose of 1.5 mg/kg. The experiment is classed as functional, organism-based. Details: dose 1.5 mg/kg. Put shortly: as §1
For experiment [5] the target is unchanged. Briefly: In vivo percent mean decrease in Angiotensin I converting enzyme inhibitory activity in 2 rats administered perorally at a dose of 1.5 mg/kg. Details: dose 1.5 mg/kg. The class given is functional, organism-based. Put shortly: as §1
Experiment [6] shares this target. Briefly: In vivo mean duration for Angiotensin I converting enzyme inhibitory activity in rat administered perorally at a dose of 10 mg/kg. The class given is functional, organism-based. On the set-up: dose 10 mg/kg. The procedure, abridged: as §1
Experiment [7] has the same target. Briefly: In vivo percent mean decrease in Angiotensin I converting enzyme inhibitory activity in a rat administered perorally at a dose of 10 mg/kg. The class given is functional, organism-based. On the set-up: dose 10 mg/kg. The procedure, abridged: as §1
The target is the same in experiment [8]. Briefly: In vivo for percent mean decrease in Angiotensin I converting enzyme inhibitory activity in 4 rats administered perorally at a dose of 1.5 mg/kg. The experiment is classed as functional, organism-based. Details: dose 1.5 mg/kg. The procedure, abridged:
as §1

Experiment [9] shares this target. As to the kind of experiment: In vivo percent mean decrease in Angiotensin I converting enzyme activity in 2 rats administered perorally at a dose of 10 mg/kg. The experiment is classed as functional, organism-based. Details: dose 10 mg/kg. The procedure, abridged:
as §1

The target is the same in experiment [10]. Briefly: In vivo percent mean decrease in Angiotensin I converting enzyme inhibitory activity in 5 rats administered perorally at a dose of 10 mg/kg. The class given is functional, organism-based. Details: dose 10 mg/kg. The procedure, abridged:
as §1

The target is the same in experiment [11]. As to the kind of experiment: In vivo mean duration for Angiotensin I converting enzyme inhibitory activity in 5 rats administered perorally at a dose of 10 mg/kg. The class given is functional, organism-based. Details: dose 10 mg/kg. The procedure, abridged: as §1
Experiment [12] concerns Rattus norvegicus. Briefly: Effective dose against ACE inhibitory activity in rat in vivo. The class given is functional. The procedure, abridged: as §1

What is called IC50 is the concentration at which inhibition is half-maximal. Low readings indicate higher potency, high ones lower potency. Regarding `O=C(O)CN(C(=O)c1ccccc1C(=O)O)C1CCCC1`, the IC50 in experiment [1] stood at 100 µM.
Turning to `O=C(O)CN(C(=O)c1cccc(F)c1S)C1CCCC1`, the Mean decrease in experiment [2] stood at 84%. Besides, inhibition in experiment [1] was half-maximal at 0.55 µM (IC50). The same compound came in with a Mean duration in experiment [3] of 105 min.
In experiment [2], `CC(=O)Sc1c(F)cccc1C(=O)N(CC(=O)O)C1CCCC1` yielded a Mean decrease of 82%. This compound also gave an IC50 in experiment [1] of 0.6 µM. In experiment [3], this compound displayed a Mean duration of 90 min.
In turn, `CC(C)(C)C(=O)Sc1ccccc1C(=O)N(CC(=O)O)C1CCCC1` displayed a Mean duration in experiment [4] of 0 min. The compound further came in with a Mean decrease in experiment [5] of 19%.
For `O=C(O)CN(C(=O)c1cccc(C(F)(F)F)c1S)C1CCCC1`, the Mean decrease in [2] turned out to be 31%. Besides, the IC50 in experiment [1] worked out at 0.68 µM. The compound further displayed a Mean duration in experiment [3] of 20 min.
As to `O=C(O)CN(C(=O)c1ccccc1[N+](=O)[O-])C1CCCC1`, the IC50 in experiment [1] is 100 µM. In experiment [6], this compound registered a Mean duration of 0 min. This compound also yielded a Mean decrease in experiment [7] of 25%.
In [1], `O=C(O)CN(C(=O)c1cc(Cl)cc(Cl)c1O)C1CCCC1` had an IC50 of 100 µM.
With `CC(=O)Sc1ccc(C(=O)N(CC(=O)O)C2CCCC2)cc1`, the IC50 in experiment [1] was found to be 21 µM.
With `CC(=O)Sc1ccccc1C(=O)N(CC(=O)O)C1CCCC1`, it took 9.1 µM to reach half-maximal inhibition in [1] (IC50). Moreover, the Mean duration in [4] is 0 min. The Mean decrease in experiment [5] was determined as 25%.
Regarding `O=C(O)CN(C(=O)c1cc(Cl)cc(Cl)c1S)C1CCCC1`, the midpoint of inhibition in experiment [1], the IC50, lay at 4.1 µM.
`O=C(O)CN(C(=O)c1ccccc1S)C1CCCC1` displayed an IC50 in [1] of 4.8 µM. This compound also showed a Mean decrease in experiment [8] of 34%. The compound also yielded a Mean duration in [4] of 35 min.
In experiment [1], `O=C(O)CN(C(=O)c1cc(Cl)ccc1S)C1CCCC1` came in with an IC50 of 80 µM. This compound yielded a Mean decrease in experiment [9] of 22%. Moreover, in [3], the Mean duration amounted to 0 min.
In [1], `CCOC(=O)CN(C(=O)c1cc(Cl)cc(Cl)c1OC(C)=O)C1CCCC1` had an IC50 of 100 µM.
Turning to `CC(C)c1cccc(C(=O)N(CC(=O)O)C2CCCC2)c1S`, the Mean decrease in experiment [2] was determined as 23%. Further, the IC50 in experiment [1] was 120 µM. Further, the Mean duration in experiment [3] is 0 min.
As a reminder, the ED50 is the dose that gives a 50% effect, or the effect in half of the subjects. Compound `COc1cccc(C(=O)N(CC(=O)O)C2CCCC2)c1S` registered an IC50 in [1] of 0.38 µM. Also, the Mean decrease in experiment [10] stood at 92%. This compound also came in with a Mean duration in experiment [11] of 4 h. This compound also displayed an ED50 in experiment [12] of 0.8 mg/kg.
In [1], `CC(=O)Sc1cccc(C(=O)N(CC(=O)O)C2CCCC2)c1` displayed an IC50 of 28 µM.
For the compound `O=C(O)CN(C(=O)c1cccc(Cl)c1S)C1CCCC1`, the IC50 in [1] is 0.28 µM. The compound further showed a Mean decrease in [10] of 85%. In experiment [11], the Mean duration is over 4 h. In addition, it took a dose of 0.3 mg/kg to reach the 50% effect level in experiment [12] (ED50).
In turn, `O=C(O)CN(C(=O)c1cccc(S)c1)C1CCCC1` displayed a Mean decrease in experiment [2] of 13%. In experiment [1], this compound gave a half-inhibitory concentration (IC50) of 25 µM. For the same compound, the Mean duration in experiment [3] amounted to 0 min.
On to `O=C(O)CN(C(=O)c1ccc(S)cc1)C1CCCC1`, for which 21 µM corresponded to half-maximal inhibition in experiment [1] (IC50).
As for `Cc1cccc(C(=O)N(CC(=O)O)C2CCCC2)c1S`, in experiment [2], the Mean decrease was 77%. Moreover, the IC50 in experiment [1] came to 4.6 µM. This compound registered a Mean duration in experiment [3] of 50 min.
Turning to `CC(=O)Sc1c(C)cccc1C(=O)N(CC(=O)O)C1CCCC1`, the IC50 in [1] was determined as 2.2 µM. The same compound yielded a Mean duration in experiment [4] of 20 min. The Mean decrease in [5] was found to be 35%.
